Measurements from PMC3331960 (Nature chemical biology, 2012).

Assays:
[1] = biological target: T1, TIR1-IAA7 interaction (Arabidopsis thaliana, UniProt Q38825+Q570C0); experiment: LexA yeast two-hybrid, auxin-induced TIR1-IAA7 interaction; assay type: cell-based; details: 50 μM auxins in selective media
T1 sequence (Q570C0 1-594): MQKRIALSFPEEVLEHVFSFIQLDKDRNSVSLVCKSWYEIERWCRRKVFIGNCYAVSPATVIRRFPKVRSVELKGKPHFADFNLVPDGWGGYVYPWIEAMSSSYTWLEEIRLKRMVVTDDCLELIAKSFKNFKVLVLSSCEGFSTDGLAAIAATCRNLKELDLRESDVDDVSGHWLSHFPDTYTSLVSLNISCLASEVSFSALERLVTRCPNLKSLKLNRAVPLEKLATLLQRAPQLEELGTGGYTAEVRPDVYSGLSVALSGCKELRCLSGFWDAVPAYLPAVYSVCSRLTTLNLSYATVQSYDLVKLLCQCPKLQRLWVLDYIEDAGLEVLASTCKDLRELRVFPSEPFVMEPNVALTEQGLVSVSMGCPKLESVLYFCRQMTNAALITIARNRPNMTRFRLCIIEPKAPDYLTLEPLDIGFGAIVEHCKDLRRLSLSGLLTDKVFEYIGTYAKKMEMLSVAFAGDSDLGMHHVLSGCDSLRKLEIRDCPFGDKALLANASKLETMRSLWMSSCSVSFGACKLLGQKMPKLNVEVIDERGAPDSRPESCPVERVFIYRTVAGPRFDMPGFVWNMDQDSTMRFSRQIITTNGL
T1 sequence (Q38825 1-243): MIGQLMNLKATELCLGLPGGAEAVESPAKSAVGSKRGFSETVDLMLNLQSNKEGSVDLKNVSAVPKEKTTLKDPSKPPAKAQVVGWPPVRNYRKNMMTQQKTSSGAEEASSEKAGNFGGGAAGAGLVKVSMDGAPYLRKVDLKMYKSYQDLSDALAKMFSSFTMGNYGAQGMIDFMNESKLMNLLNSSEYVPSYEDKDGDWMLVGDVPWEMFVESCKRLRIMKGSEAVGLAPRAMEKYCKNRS

[2] = test system: Arabidopsis wild type plants (Col-0); experiment: Root elongation assay of seedlings; assay type: in vivo, Arabidopsis thaliana; details: 40 or 80 nM 2,4-D, 4 days, Col-0 seedlings
Method in brief: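 Seedlings grown 5 days on MS medium, then transferred to medium with 2,4-D. Root elongation was measured after 4 more days and expressed as a proportion of growth without auxin. Col-0, tir1-1 and tir1-1 afb2-3 were tested; error bars are STDEV.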

[3] = biological target: T2, TIR1-IAA7 (Arabidopsis thaliana, UniProt Q38825+Q570C0); experiment: [3H]-IAA radioligand binding; details: Ki (Mean ± SEM), TIR1-IAA7, cold competitor vs [3H] IAA
T2 sequence (Q570C0 1-594): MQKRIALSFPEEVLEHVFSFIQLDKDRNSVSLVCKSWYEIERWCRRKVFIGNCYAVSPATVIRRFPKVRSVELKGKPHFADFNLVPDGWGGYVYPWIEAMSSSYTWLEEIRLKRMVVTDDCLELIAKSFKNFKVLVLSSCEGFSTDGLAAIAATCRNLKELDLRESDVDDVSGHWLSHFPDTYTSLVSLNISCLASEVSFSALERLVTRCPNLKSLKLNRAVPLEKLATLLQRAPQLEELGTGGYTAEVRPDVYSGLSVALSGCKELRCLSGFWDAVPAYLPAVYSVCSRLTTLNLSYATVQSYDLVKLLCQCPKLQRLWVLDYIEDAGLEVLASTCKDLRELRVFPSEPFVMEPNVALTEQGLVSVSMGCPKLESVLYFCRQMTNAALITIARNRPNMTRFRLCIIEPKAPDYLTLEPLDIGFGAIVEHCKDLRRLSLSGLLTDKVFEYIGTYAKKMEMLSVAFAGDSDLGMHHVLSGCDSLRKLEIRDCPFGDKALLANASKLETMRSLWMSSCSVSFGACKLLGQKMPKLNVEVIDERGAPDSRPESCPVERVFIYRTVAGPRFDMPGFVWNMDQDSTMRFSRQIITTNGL
T2 sequence (Q39255 1-160 partner): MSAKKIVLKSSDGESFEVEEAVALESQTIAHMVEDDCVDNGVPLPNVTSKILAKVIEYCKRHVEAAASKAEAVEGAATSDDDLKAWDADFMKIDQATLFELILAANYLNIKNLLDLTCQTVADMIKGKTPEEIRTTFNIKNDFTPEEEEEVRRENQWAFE
T2 sequence (Q38825 1-243): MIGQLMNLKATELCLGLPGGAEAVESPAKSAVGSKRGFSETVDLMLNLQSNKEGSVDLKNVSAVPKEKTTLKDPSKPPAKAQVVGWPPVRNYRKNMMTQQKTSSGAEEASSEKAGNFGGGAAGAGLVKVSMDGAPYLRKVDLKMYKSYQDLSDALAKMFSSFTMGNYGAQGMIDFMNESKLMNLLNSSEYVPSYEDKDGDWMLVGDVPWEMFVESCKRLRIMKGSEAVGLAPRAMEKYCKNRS
Method in brief: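 ASK1-TIR1 or ASK1-AFB5 (0.44 μg, insect cells) with E. coli GST-IAA7 (1:10 molar), >1 h at 4°C in pH 8.0 Tris binding buffer. KD from [³H]-IAA saturation binding. Ki from competition with cold 1-NAA, 2,4-D or picloram against fixed [³H]-IAA (5–100 nM), fitted to a one-site competition model by nonlinear regression. Filter binding with scintillation read-out; triplicates.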

[4] = biological target: TIR1-IAA7 DII (Arabidopsis thaliana, UniProt Q38825+Q570C0, DEL96-243); experiment: Surface plasmon resonance, TIR1 over immobilized IAA7 DII peptide; assay type: binding; details: for TIR1 association with the DII peptide (SPR): co-injection of TIR1 with auxin, vs no auxin

| SMILES | TIR1-IAA7 interaction in yeast (β-galactosidase expression) [1] | root elongation [2] | Ki [3] [nM] | dissociation of the TIR1-IAA7 DII complex (SPR) ([4]; 50 μM ligand concentration) | TIR1 association with the DII peptide (SPR) [4] |
| --- | --- | --- | --- | --- | --- |
| O=C(O)COc1ccc(Cl)cc1Cl [2,4-D, 2,4-dichlorophenoxyacetic acid] | promoted TIR1-IAA7 interaction, but not to the same extent as IAA | inhibits root growth elongation | 248 to 1000 | much more rapid dissociation rate | enhanced association with the peptide |
| O=C(O)Cc1cccc2ccccc12 [1-NAA, 1-naphthaleneacetic acid] | promoted TIR1-IAA7 interaction, but not to the same extent as IAA |  |  |  | enhanced association with the peptide |
